Structures can show the parent of a compound that is named as a salt.
Tests used:
HepG2 [1] = assay: Cytotoxicity against human HepG2 cells assessed as inhibition of proliferation incubated for 72 hrs by MTT assay; assay type: functional, cell-based; conditions: HepG2, 72 h
Method in brief: (§1)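 Cells plated at 3×10³/well, grown overnight in DMEM + 10% FBS, then exposed to compounds (DMSO stocks; 0.1% DMSO negative control) for 72 h at 37 °C. MTT (5 mg/mL in PBS, added at 10%) for 4 h, formazan dissolved in DMSO, A570 read. Inhibition = (Ac−As)/(Ac−Ab)×100; IC50 by calculator; ≥3 independent repeats.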

HepG2 [2] = assay: Cytotoxicity against human HepG2 cells assessed as inhibition rate at 2.5 uM incubated for 72 hrs by MTT assay relative to control; assay type: functional
Method in brief: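 HepG2 exposed to each compound at 2.5 µM-range single concentration for 72 h at 37 °C after overnight attachment in DMEM + 10% FBS; 0.1% DMSO control. MTT 4 h, DMSO solubilisation, A570; inhibition rate = (Ac−As)/(Ac−Ab)×100.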

Bel-7402 = assay: Cytotoxicity against human Bel-7402 cells assessed as inhibition of proliferation incubated for 72 hrs by MTT assay; assay type: functional, cell-based; conditions: Bel-7402, 72 h; method in brief: as §1
U-251 = assay: Cytotoxicity against human U251 cells assessed as inhibition of proliferation incubated for 72 hrs by MTT assay; assay type: functional, cell-based; conditions: U-251, 72 h; method in brief: as §1
A549 = assay: Cytotoxicity against human A549 cells assessed as inhibition of proliferation incubated for 72 hrs by MTT assay; assay type: functional, cell-based; conditions: A549, 72 h; method in brief: as §1

Row | Structure (SMILES) | IC50 (HepG2 [1]) | inhibition at 2.5 µM (HepG2 [2]) | IC50 (Bel-7402) | IC50 (U-251) | IC50 (A549)
1 | O=C(c1ccc(Cl)cc1)c1nc2ccccc2c(=O)[nH]1 | > 50 µM |  |  |  | 
2 | O=C(c1ccc(C(F)(F)F)cc1)c1nc2ccccc2c(=O)[nH]1 | > 50 µM |  |  |  | 
3 | COc1ccc2c(=O)[nH]c(C(=O)c3cc(OC)c(OC)c(OC)c3)nc2c1 | 10.6 µM | 43.4% | 4.13 µM | 13.7 µM | 12.7 µM
4 | COc1cc(C(=O)c2nc3ccccc3c(=O)n2Cc2nnc(-c3ccc(C)cc3)o2)cc(OC)c1OC | 10.5 µM | 12.6% | 8.88 µM | 27 µM | 47.1 µM
5 | COc1cc(C(=O)c2nc(OC(C)C)c3ccccc3n2)cc(OC)c1OC | 7.45 µM | 10.8% | 4.91 µM | > 100 µM | 7.27 µM
6 | COc1cc(C(=O)c2nc3ccccc3c(=O)n2Cc2nnc(-c3ccc(Cl)cc3)o2)cc(OC)c1OC |  | 2.3% |  |  | 
7 | O=C(c1nc2ccccc2c(=O)[nH]1)c1ccccc1OC(F)(F)F | > 50 µM |  |  |  | 
8 | C=CCn1c(C(=O)c2cc(OC)c(OC)c(OC)c2)nc2ccccc2c1=O | 14.1 µM | 21% | 10.7 µM | 13 µM | 10.5 µM
9 | COc1cc(C(=O)c2nc3c(OC)cccc3c(=O)[nH]2)cc(OC)c1OC |  | 8.1% |  |  | 
10 | COc1cc(C(=O)c2nc3cccc(Br)c3c(=O)[nH]2)cc(OC)c1OC |  | 5.1% |  |  | 
11 | COc1cc(C(=O)c2nc3cc(F)ccc3c(=O)[nH]2)cc(OC)c1OC |  | 9.7% |  |  | 
12 | COc1cc(C(=O)c2nc(Cl)c3ccccc3n2)cc(OC)c1OC | 10.9 µM | 18.4% | 6.88 µM | > 100 µM | 7.09 µM
13 | COc1cc(C(=O)c2nc3ccc(Br)cc3c(=O)[nH]2)cc(OC)c1OC |  | 3.4% |  |  | 
14 | COc1cc(C(=O)c2nc3c(Br)cccc3c(=O)[nH]2)cc(OC)c1OC |  | 1.3% |  |  | 
15 | COc1cc(C(=O)c2nc3cccc(OC)c3c(=O)[nH]2)cc(OC)c1OC | 9.15 µM | 10.2% | 7.1 µM | 19.2 µM | 15.4 µM
16 | O=C(c1nc2ccccc2c(=O)[nH]1)c1ccccc1C(F)(F)F | > 50 µM |  |  |  | 
17 | COc1cc(C(=O)c2nc3ccc(F)cc3c(=O)[nH]2)cc(OC)c1OC |  | 5.1% |  |  | 
18 | COc1cc(C(=O)c2nc3ccc(Cl)cc3c(=O)[nH]2)cc(OC)c1OC |  | 3.4% |  |  | 
19 | COc1cc(C(=O)c2nc3ccccc3c(=O)n2Cc2nnc(-c3ccco3)o2)cc(OC)c1OC | 7.51 µM | 34.4% | 8.15 µM | 15.9 µM | 4.62 µM
20 | O=C(c1ccc(OC(F)(F)F)cc1)c1nc2ccccc2c(=O)[nH]1 | > 50 µM |  |  |  | 

Row | Structure (SMILES) | IC50 (HepG2 [1]) | inhibition at 2.5 µM (HepG2 [2]) | IC50 (Bel-7402) | IC50 (U-251) | IC50 (A549)
21 | COc1ccc2nc(C(=O)c3cc(OC)c(OC)c(OC)c3)[nH]c(=O)c2c1 |  | 4.2% |  |  | 
22 | COc1cc(C(=O)c2nc3cc(Br)ccc3c(=O)[nH]2)cc(OC)c1OC | 7.45 µM | 17.6% | 4.91 µM | > 100 µM | 7.27 µM
23 | COc1ccccc1C(=O)c1nc2ccccc2c(=O)[nH]1 | > 50 µM |  |  |  | 
24 | COc1cc(C(=O)c2nc3c(F)cccc3c(=O)[nH]2)cc(OC)c1OC |  | 6.8% |  |  | 
25 | O=C(c1ccc(O)cc1)c1nc2ccccc2c(=O)[nH]1 [PENIPANOID C] | > 50 µM |  |  |  | 
26 | COc1cc2nc(C(=O)c3cc(OC)c(OC)c(OC)c3)[nH]c(=O)c2cc1OC |  | 5.1% |  |  | 
27 | O=C(c1ccc(F)cc1)c1nc2ccccc2c(=O)[nH]1 | > 50 µM |  |  |  | 
28 | COc1cc(C(=O)c2nc3cccc(Cl)c3c(=O)[nH]2)cc(OC)c1OC |  | 3.7% |  |  | 
29 | COc1ccc(C(=O)c2nc3ccccc3c(=O)[nH]2)cc1 | > 50 µM |  |  |  | 
30 | COc1cc(C(=O)c2nc3ccccc3c(=O)n2C)cc(OC)c1OC | 8.19 µM | 17.4% | 6.34 µM | > 100 µM | 20.3 µM
31 | COc1cc(C(=O)c2nc3cccc(F)c3c(=O)[nH]2)cc(OC)c1OC |  | 9.4% |  |  | 
32 | COc1cc(C(=O)c2nc3ccc([N+](=O)[O-])cc3c(=O)[nH]2)cc(OC)c1OC |  | 8.8% |  |  | 
33 | COc1cc(C(=O)c2nc3ccccc3c(=O)n2Cc2nnc(-c3ccc(F)cc3)o2)cc(OC)c1OC | 7.07 µM | 26.3% | 4.86 µM | 27.5 µM | 7.66 µM
34 | COc1cc(C(=O)c2nc3c(Cl)cccc3c(=O)[nH]2)cc(OC)c1OC |  | 9.2% |  |  | 
35 | COc1cc(C(=O)c2nc3cc([N+](=O)[O-])ccc3c(=O)[nH]2)cc(OC)c1OC |  | 6.9% |  |  | 
36 | COc1cc(C(=O)c2nc3cc(Cl)ccc3c(=O)[nH]2)cc(OC)c1OC |  | 8.2% |  |  | 
37 | COc1cccc2c1C(=O)c1c(O)c3c(c(O)c1C2=O)C[C@@](O)(C(=O)CO)C[C@@H]3O[C@H]1C[C@H](N)[C@H](O)[C@H](C)O1 [DOXORUBICIN HYDROCHLORIDE] | 2.21 µM |  | 1.28 µM | 0.157 µM | 
38 | CCOc1nc(C(=O)c2cc(OC)c(OC)c(OC)c2)nc2ccccc12 | 15.6 µM | 32% | 8.29 µM | 10.6 µM | > 100 µM
39 | C#CCn1c(C(=O)c2cc(OC)c(OC)c(OC)c2)nc2ccccc2c1=O | 4.97 µM | 54.7% | 5.4 µM | 12.8 µM | 7.66 µM
40 | COc1cc(C(=O)c2nc3cc(F)c(F)cc3c(=O)[nH]2)cc(OC)c1OC |  | 1.2% |  |  | 

Reference: ChEMBL document CHEMBL4842335, “Discovery of penipanoid C-inspired 2-(3,4,5-trimethoxybenzoyl)quinazolin-4(3H)-one derivatives as potential anticancer agents by inhibiting cell proliferation and inducing apoptosis in hepatocellular carcinoma cells” (Eur J Med Chem, 2021)
